From ChEMBL document CHEMBL1130204, “3 alpha-Hydroxy-3 beta-(phenylethynyl)-5 beta-pregnan-20-ones: synthesis and pharmacological activity of neuroactive steroids with high affinity for GABAA receptors” (J Med Chem, 1997)

Columns and labels:
[1] = target: GABA-A receptor; anion channel; test: In vitro inhibition of [35S]TBPS binding to Gamma-aminobutyric acid A (GABA-A) receptor of rat brain cortical membranes in the presence of 5 uM GABA(high affinity); type: cell membranes, Membrane
Procedure, shortened: (§1)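 Rat cortical P2 membranes, washed in 200 mM NaCl/50 mM Na-K phosphate pH 7.4, incubated 90 min at room temperature with 2 nM [35S]TBPS, 5 µM GABA and test drug in DMSO (final 0.5%). Nonspecific binding taken with 2 µM unlabeled TBPS. Filtration, then scintillation counting. Partial vs full and one- vs two-component models chosen by F-test. IC50 and Imax come from individual experiments, given as mean ± SEM of 3–4.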

Mus musculus [2] = test: Percent of animals (n=8) not exhibiting PTZ-induced ( Pentylentetrazol protection) seizures 10 min following a 10 mg/kg ip dose of steroid.; type: functional; conditions: route intraperitoneal
Procedure, shortened: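 Male NSA mice (15-20 g), n = 8. […] Mice watched 30 min for clonic seizure (forelimb clonus ≥3 s). Read-out is the percent of mice protected.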

Rattus norvegicus [3] = species: Rattus norvegicus; test: The maximum inhibitory potency was calculated by fitting [35S]TBPS inhibition data to a sigmoid function (rat brain cortical P2 membranes) (high affinity); type: functional; procedure, shortened: as §1
Rattus norvegicus [4] = species: Rattus norvegicus; test: (§2) The maximum inhibitory potency was calculated by fitting [35S]TBPS inhibition data to a sigmoid function (rat brain cortical P2 membranes) (low affinity); type: functional; procedure, shortened: as §1
[5] = target: T1, GABA-A receptor; alpha-1/beta-2/gamma-2 (Homo sapiens, UniProt P14867+P18507+P47870); test: Steroid potentiation of 5% GABA responses in Xenopus oocytes expressing human alpha-1-beta-2-gamma-2L subunits of GABA-A receptor; type: functional, cell-based, Oocyte
T1 sequence (P14867 whole entry): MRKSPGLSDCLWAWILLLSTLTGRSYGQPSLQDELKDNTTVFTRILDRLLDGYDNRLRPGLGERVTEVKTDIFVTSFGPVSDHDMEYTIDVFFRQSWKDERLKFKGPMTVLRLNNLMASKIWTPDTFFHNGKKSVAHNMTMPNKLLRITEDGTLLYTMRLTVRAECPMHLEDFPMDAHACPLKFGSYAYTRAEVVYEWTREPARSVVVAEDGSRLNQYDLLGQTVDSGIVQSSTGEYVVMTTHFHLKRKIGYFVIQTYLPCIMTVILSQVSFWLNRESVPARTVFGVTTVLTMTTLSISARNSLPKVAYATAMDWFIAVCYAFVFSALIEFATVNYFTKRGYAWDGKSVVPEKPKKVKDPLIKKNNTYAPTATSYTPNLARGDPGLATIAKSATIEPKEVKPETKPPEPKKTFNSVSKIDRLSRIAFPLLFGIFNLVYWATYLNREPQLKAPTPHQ
T1 sequence (P47870 whole entry): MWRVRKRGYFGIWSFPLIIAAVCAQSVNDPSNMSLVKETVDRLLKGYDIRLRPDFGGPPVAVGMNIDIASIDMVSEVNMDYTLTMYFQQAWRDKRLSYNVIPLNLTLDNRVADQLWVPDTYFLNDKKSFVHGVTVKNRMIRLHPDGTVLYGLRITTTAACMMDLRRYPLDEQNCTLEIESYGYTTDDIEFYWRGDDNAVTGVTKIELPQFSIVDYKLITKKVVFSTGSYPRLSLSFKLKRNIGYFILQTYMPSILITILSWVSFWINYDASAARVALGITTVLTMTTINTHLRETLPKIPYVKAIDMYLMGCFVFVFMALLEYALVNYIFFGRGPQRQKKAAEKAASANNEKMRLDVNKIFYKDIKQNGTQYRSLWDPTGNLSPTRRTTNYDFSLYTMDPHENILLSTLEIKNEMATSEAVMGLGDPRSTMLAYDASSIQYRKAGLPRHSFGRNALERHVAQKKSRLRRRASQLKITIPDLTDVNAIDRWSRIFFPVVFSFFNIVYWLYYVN
T1 sequence (P18507 whole entry): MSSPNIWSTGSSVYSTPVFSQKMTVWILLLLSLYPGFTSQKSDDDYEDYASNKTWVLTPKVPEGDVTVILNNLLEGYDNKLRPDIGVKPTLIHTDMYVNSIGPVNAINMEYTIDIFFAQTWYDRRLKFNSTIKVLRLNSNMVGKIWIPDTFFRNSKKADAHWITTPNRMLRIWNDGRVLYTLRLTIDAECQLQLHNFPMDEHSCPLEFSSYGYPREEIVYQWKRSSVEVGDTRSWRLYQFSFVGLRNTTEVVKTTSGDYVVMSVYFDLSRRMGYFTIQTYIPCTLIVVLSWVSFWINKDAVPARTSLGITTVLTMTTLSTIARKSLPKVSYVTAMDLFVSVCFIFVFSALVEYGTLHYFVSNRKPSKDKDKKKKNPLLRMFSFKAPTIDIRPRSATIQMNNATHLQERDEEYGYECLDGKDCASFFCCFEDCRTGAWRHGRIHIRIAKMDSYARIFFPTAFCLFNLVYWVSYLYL
Procedure, shortened: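 Xenopus oocytes injected with α1, β2, γ2L cRNAs (~1 ng each). Two-electrode voltage clamp at -70 mV in frog Ringer's, pH 7.4. GABA set to give about 5% of the maximal (1 mM GABA) current. Steroid stocks in DMSO diluted into Ringer's, DMSO 0.3%. Modulation is potentiation plus any direct steroid current, fitted to a four-parameter logistic. Mean ± SEM.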

[6] = target: GABA-A receptor; alpha-1/beta-2/gamma-2 (Homo sapiens) (UniProt P14867+P47870+P18507); test: Efficacy as fractional response (FR) relative to GABA maximum current elicited in the Xenopus oocytes; type: functional, cell-based; conditions: Oocyte
Procedure, shortened: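 Xenopus oocytes expressing α1β2γ2L GABAA receptors (~1 ng each cRNA), two-electrode voltage clamp at -70 mV in frog Ringer's pH 7.4. GABA set to give ~5% of maximal current (1 mM GABA). Steroid co-applied with 0.3% DMSO. Response taken as potentiation plus any direct current, expressed as a fraction of GABA maximum, fit to a four-parameter logistic.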

[7] = Slope value was determined
[8] = target: T2, Gamma-aminobutyric acid receptor subunit gamma-1 (Rattus norvegicus, UniProt P23574); test: In vitro inhibition of [35S]-TBPS binding to Gamma-aminobutyric acid A receptor in rat brain cortical membranes in the presence of 5 uM GABA (low affinity); type: functional, cell membranes, Membrane; procedure, shortened: as §1
[9] = target: GABA-A receptor; anion channel; test: (§3) In vitro inhibition of [35S]TBPS binding to Gamma-aminobutyric acid A receptor in rat brain cortical membranes in the presence of 5 uM GABA (low affinity); type: cell membranes, Membrane
Procedure, shortened: (§4)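 Rat cortical P2 membranes washed in 200 mM NaCl/50 mM Na-K phosphate pH 7.4, incubated 90 min at room temperature with 2 nM [35S]TBPS, 5 µM GABA and test drug in DMSO (final 0.5%). Nonspecific binding defined with 2 µM unlabeled TBPS. Filtration, scintillation counting. Fits to one- or two-component, full or partial inhibition models chosen by F-test; IC50 and Imax as mean ± SEM of individual experiments.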

[10] = target: GABA-A receptor; anion channel; test: In vitro inhibition of [35S]TBPS binding to Gamma-aminobutyric acid A receptor in rat brain cortical membranes in the presence of 5 uM GABA (high affinity); type: cell membranes, Membrane; procedure, shortened: as §4
Rattus norvegicus [11] = species: Rattus norvegicus; test: as §2; type: functional; procedure, shortened: as §4; remark: listed apart in the source
Mus musculus [12] = test: Anticonvulsant potency that produces blockade of MES-induced seizures when administered intraperitoneally; type: functional; conditions: ip
Procedure, shortened: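 Male NSA mice given steroid ip in 50% HP-β-CD 30 min before corneal electroshock (50 mA, 60 pulses/s, 0.8 ms pulses, 1 s). End-point is tonic hindlimb extension >90° within 30 s. Quantal dose-response; ED50 reported with 95% CI.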

Mus musculus [13] = test: Anticonvulsant potency that produces blockade of PTZ-induced seizures when administered intraperitoneally; type: functional; conditions: ip
Procedure, shortened: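 Male NSA mice given steroid ip in 50% HP-β-CD 30 min before PTZ 85 mg/kg sc. Mice watched 30 min for forelimb clonus ≥3 s. Quantal dose-response; ED50 reported with 95% confidence interval.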

Rattus norvegicus [14] = species: Rattus norvegicus; test: (§5) The maximum inhibitory potency was calculated by fitting [35S]TBPS inhibition data to a sigmoid function (rat brain cortical P2 membranes); type: functional; procedure, shortened: as §4
[15] = Toxic dose that produces increase in hanging-wire failure; type: toxicity; conditions: mouse
Procedure, shortened: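 Male NSA mice, 15–20 g, given steroid ip in 50% HP-β-CD 30 min before testing. Hanging wire of 2 mm diameter, 25 cm above padding. A pass means both hindpaws reach the wire within 5 s. Quantal scoring; TD50 with 95% confidence interval.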

[16] = target: GABA-A receptor; anion channel; test: In vitro inhibition of [35S]TBPS binding to gamma-aminobutyric-acid A receptor in rat brain cortical membranes in the presence of 5 uM GABA.; type: cell membranes, Membrane
Procedure, shortened: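 Rat cortical P2 membranes, washed in 200 mM NaCl/50 mM Na-K phosphate pH 7.4, incubated 90 min at room temperature with 2 nM [35S]TBPS, 5 µM GABA and test drug in DMSO (final 0.5%). Nonspecific binding taken with 2 µM unlabeled TBPS. Filtration, then scintillation counting. Partial vs full and one- vs two-component models chosen by F-test.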

[17] = target: GABA-A receptor; anion channel; test: as §3; type: cell membranes, Membrane; procedure, shortened: as §1; remark: listed apart in the source
[18] = target: T2, Gamma-aminobutyric acid receptor subunit gamma-1; test: In vitro for inhibition of [35S]TBPS binding in rat brain cortical membranes in the presence of 5 uM GABA in two-component inhibition curve; type: functional, cell membranes, Membrane; procedure, shortened: as §1
Rattus norvegicus [19] = species: Rattus norvegicus; test: as §5; type: functional; procedure, shortened: as §1; remark: listed apart in the source
[20] = The slope value for efficacy and response
Procedure, shortened: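 Oocytes expressing α1β2γ2L GABAA receptors under two-electrode voltage clamp in frog Ringer's pH 7.4. GABA or steroid concentration-response data fitted to a four-parameter logistic equation to derive slope. Mean ± SEM.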

T2 sequence (P23574 whole entry): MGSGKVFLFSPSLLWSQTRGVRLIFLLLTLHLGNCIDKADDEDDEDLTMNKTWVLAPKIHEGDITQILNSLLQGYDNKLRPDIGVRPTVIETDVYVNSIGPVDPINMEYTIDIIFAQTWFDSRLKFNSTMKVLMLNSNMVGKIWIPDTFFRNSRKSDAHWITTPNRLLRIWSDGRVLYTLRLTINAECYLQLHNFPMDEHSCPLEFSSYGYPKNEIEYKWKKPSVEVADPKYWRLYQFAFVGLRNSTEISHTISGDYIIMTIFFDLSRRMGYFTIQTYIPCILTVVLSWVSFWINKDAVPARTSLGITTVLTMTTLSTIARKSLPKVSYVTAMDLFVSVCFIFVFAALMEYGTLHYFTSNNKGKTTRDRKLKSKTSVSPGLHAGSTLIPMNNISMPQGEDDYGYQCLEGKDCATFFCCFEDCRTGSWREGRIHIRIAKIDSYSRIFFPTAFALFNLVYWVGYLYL

| Structure (SMILES) | IC50 [1] [µM] | PTZ protection (Mus musculus [2]) [%] | Imax (Rattus norvegicus [3]) [%] | Imax (Rattus norvegicus [4]) [%] | EC50 [5] [µM] | Efficacy [6] | Slope [7] | IC50 [8] [µM] | IC50 [9] [µM] | IC50 [10] [µM] | Imax (Rattus norvegicus [11]) [%] | ED50 (Mus musculus [12]) [mg/kg] | ED50 (Mus musculus [13]) [mg/kg] | Imax (Rattus norvegicus [14]) [%] | TD50 [15] [mg/kg] | IC50 [16] [µM] | IC50 [17] [µM] | IC50 [18] [µM] | Imax (Rattus norvegicus [19]) [%] | Slope [20] |
| --- | --- | --- | --- | --- | --- | --- | --- | --- | --- | --- | --- | --- | --- | --- | --- | --- | --- | --- | --- | --- |
| CC(=O)[C@H]1CC[C@H]2[C@@H]3CC[C@@H]4C[C@@](O)(C#Cc5ccccc5O)CC[C@]4(C)[C@H]3CC[C@]12C | 0.082 | 0 | 30 | 57 | 0.34 | 0.51 | 1.6 | 5.1 | – | – | – | – | – | – | – | – | – | – | – | – |
| CC(=O)[C@H]1CC[C@H]2[C@@H]3CC[C@@H]4C[C@@](O)(C#Cc5ccc(N)cc5)CC[C@]4(C)[C@H]3CC[C@]12C | – | 13 | 17 | – | > 1 | – | – | – | 11.8 | 0.096 | 84 | – | – | – | – | – | – | – | – | – |
| CC(=O)c1ccc(C#C[C@@]2(O)CC[C@H]3[C@H](CC[C@@H]4[C@@H]3CC[C@]3(C)[C@@H](C(C)=O)CC[C@@H]43)C2)cc1 | – | 100 | – | – | 0.0082 | 0.91 | 1.4 | – | – | – | – | 9.2 | 2.8 | 97 | 13.2 | – | – | – | – | – |
| CC(=O)c1ccc(C#C[C@@]2(O)CC[C@@]3(C)[C@H](CC[C@@H]4[C@@H]3CC[C@]3(C)[C@@H](C(C)=O)CC[C@@H]43)C2)cc1 | – | 75 | – | – | 0.0066 | 0.94 | 1.2 | – | – | – | – | 7.4 | 8.2 | 106 | 10 | 0.01 | – | – | – | – |
| CC(=O)[C@H]1CC[C@H]2[C@@H]3CC[C@@H]4C[C@@](O)(C#Cc5ccc(C=O)cc5)CC[C@]4(C)[C@H]3CC[C@]12C | 0.067 | 0 | 44 | 54 | 0.031 | 0.88 | – | – | – | – | – | – | – | – | – | – | 1.6 | 1.6 | 54 | 1.3 |
| CC(=O)[C@H]1CC[C@H]2[C@@H]3CC[C@@H]4C[C@@](O)(C#Cc5ccc(N(C)C)cc5)CC[C@]4(C)[C@H]3CC[C@]12C | – | 50 | – | – | 0.018 | 0.76 | 1.1 | – | – | – | – | – | – | 78 | – | 0.04 | – | – | – | – |
| CC(=O)c1cccc(C#C[C@@]2(O)CC[C@@]3(C)[C@H](CC[C@@H]4[C@@H]3CC[C@]3(C)[C@@H](C(C)=O)CC[C@@H]43)C2)c1 | – | 0 | 34 | 65 | – | – | – | – | 1.5 | 0.045 | – | – | – | – | – | – | – | – | – | – |
